The values below come from ChEMBL document CHEMBL4765373, “Design, synthesis and biological evaluation of rasagiline-clorgyline hybrids as novel dual inhibitors of monoamine oxidase-B and amyloid-β aggregation against Alzheimer's disease” (Eur J Med Chem, 2020).

The species named for series [1] is Homo sapiens. Description: Inhibition of self-induced amyloid beta (1 to 42) (unknown origin) peptide aggregation at 25 uM measured after 48 hrs by thioflavin-T fluorescence assay relative to control.
For series [2], the target named is T1, Amine oxidase [flavin-containing] B (Homo sapiens, UniProt P27338).
T1 sequence (P27338 whole entry): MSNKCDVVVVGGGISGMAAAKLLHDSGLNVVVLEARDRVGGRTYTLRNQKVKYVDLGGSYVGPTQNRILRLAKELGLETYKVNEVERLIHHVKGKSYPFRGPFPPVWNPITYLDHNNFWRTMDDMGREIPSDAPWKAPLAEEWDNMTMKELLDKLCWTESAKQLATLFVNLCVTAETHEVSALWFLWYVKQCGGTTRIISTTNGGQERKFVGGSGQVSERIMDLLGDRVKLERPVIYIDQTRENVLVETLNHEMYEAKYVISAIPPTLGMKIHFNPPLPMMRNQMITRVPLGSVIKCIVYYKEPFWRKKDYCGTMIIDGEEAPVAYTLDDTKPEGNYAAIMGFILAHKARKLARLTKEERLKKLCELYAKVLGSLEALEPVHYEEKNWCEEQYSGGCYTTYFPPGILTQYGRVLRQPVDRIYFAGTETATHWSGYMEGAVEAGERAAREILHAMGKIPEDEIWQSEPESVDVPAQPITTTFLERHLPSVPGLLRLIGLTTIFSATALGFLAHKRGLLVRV
Description: biochemical. The class given is cell-based, BTI.

Another series can be described thus: in vitro. The following applies: PAMPA, pH 7.4. (PAMPA measures passive passage across an artificial lipid membrane.)
The species named for series [3] is Homo sapiens. Description: Selectivity index, ratio of IC50 for recombinant human MAOA expressed in baculovirus infected BTI insect cells to IC50 for recombinant human MAOB expressed in baculovirus infected BTI insect cells. In short, it runs like this: (§1)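 Recombinant human MAO-A or MAO-B with p-tyramine substrate; H2O2 production detected by Amplex Red. Compounds diluted in DMSO/PBS (final DMSO <0.1%) and incubated with enzyme and substrate 15 min at 37 °C in the dark. Fluorescence read at ex/em 545/590 nm; mean ± SD of three independent experiments.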

The next series concerns the target T2, MAO-A (Homo sapiens, UniProt P21397).
T2 sequence (P21397 whole entry): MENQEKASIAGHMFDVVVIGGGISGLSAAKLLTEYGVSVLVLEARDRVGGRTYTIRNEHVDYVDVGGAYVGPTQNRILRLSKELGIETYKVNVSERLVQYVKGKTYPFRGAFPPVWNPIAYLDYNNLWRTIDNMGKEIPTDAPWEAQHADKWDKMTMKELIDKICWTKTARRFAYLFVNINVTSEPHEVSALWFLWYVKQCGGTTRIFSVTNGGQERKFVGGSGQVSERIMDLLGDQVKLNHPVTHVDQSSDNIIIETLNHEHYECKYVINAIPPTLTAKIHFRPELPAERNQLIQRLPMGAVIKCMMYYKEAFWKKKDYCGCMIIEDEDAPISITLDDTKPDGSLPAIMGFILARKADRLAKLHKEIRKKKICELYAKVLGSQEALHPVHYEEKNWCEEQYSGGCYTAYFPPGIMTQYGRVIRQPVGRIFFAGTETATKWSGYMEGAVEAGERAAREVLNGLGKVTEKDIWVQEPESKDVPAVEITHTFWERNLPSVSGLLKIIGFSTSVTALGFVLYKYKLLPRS
Description: Inhibition of recombinant human MAOA expressed in baculovirus infected BTI insect cells at 100 uM using p-tyramine as substrate measured after 15 mins by Amplex red reagent based fluorescence assay relative to control. The following applies: probe p-tyramine. In short, it runs like this:
as §1

By inhibition is commonly meant the relative decrease from the control value, in per cent. As a reminder, the IC50 is the concentration that gives 50% inhibition. Read a low IC50 as inhibition by little substance. One may read the Papp as the rate of passage across a membrane or cell layer, normalised by area and donor concentration. A low value points to slow passage. Turning to `C#CCN(C)CCCCOc1ccc2c(c1)OCCC2=O`, in the series listed under Homo sapiens [1], the inhibition came out at 43.9%. In addition, the IC50 in series [2] was 0.0589 µM. The same compound yielded an apparent permeability (Papp) at 16 h in the series “in vitro” of 137 nm/s. Besides, the Ratio IC50 in the series listed under Homo sapiens [3] was over 1700. The inhibition at 0.25 h, 100 µM at MAO-A came out at 22.8%.
For `C#CCN(C)CCCCCOc1ccc(C=O)c(OC)c1` the same measures were 0.82%, 5.73 µM, 140 nm/s, over 17 and 27.1%.
With `C#CCN(C)CCCCCCCCOc1ccc2c(c1)OCCC2=O`, the inhibition in the series filed under Homo sapiens [1] was found to be 0.34%. In series [2], the IC50 worked out at 0.422 µM. Also, the Papp at 16 h in “in vitro” came out at 89.1 nm/s. Moreover, the Ratio IC50 in the series listed under Homo sapiens [3] is over 237. For the same compound, the inhibition at 0.25 h, 100 µM on MAO-A stood at 28.6%.
The compound `C[C@]12CC[C@@H]3c4ccc(O)cc4CC[C@H]3[C@@H]1CC[C@@H]2O` [ESTRADIOL] came in with a Papp at 16 h in the series “in vitro” of 124 nm/s.
For `C#CCN(C)CCCCCOc1ccc2c(c1)CCC2=O`, the inhibition in the series listed under Homo sapiens [1] stood at 11.4%. This compound had an IC50 in series [2] of 0.0948 µM. This compound also had a Papp at 16 h in “in vitro” of 109 nm/s. Further, the Ratio IC50 in the series listed under Homo sapiens [3] is over 1060. The inhibition at 0.25 h, 100 µM at MAO-A was found to be 31%.
For `C#CCN(C)CCCCOc1ccc(C(C)=O)cc1` the same measures were 6.18%, 0.0565 µM, 106 nm/s, over 1770 and 28.6%.
For `C#CCN(C)CCCCOc1ccc2c(c1)CCC2=O` the same measures were 31.3%, 0.366 µM, 96.1 nm/s, over 273 and 7.93%.
The matching figures for `C#CCN(C)CCCCCCOc1ccc2c(c1)CCC2=O`: 0.68%, 0.129 µM, 128 nm/s, over 777 and 4.42%.
In the series listed under Homo sapiens [1], `C#CCN(C)CCCOc1ccc2c(c1)OCCC2=O` had an inhibition of 7.77%. The compound also showed an IC50 in series [2] of 11.4 µM. In addition, the Papp at 16 h in the series “in vitro” worked out at 92.1 nm/s. Besides, in the series filed under Homo sapiens [3], the Ratio IC50 is over 9. Besides, the inhibition at 0.25 h, 100 µM at MAO-A was determined as 32.1%.
In the series filed under Homo sapiens [1], `C#CCN(C)CCCCCOc1ccc2c(c1)CCCC2=O` gave an inhibition of 10.3%. In series [2], this compound displayed a half-inhibitory concentration (IC50) of 0.0463 µM. The Papp at 16 h in the series “in vitro” stood at 106 nm/s. Besides, the Ratio IC50 in the series listed under Homo sapiens [3] was over 2160. The inhibition at 0.25 h, 100 µM at MAO-A worked out at 26.1%.
The matching figures for `C#CCN(C)CCCCCCOc1ccc(C(C)=O)cc1`: 12.7%, 0.0204 µM, 86.9 nm/s, over 4900 and 37.3%.
The compound `C#CCN(C)CCCCCCOc1ccc2c(c1)OCC2=O` gave an inhibition in the series listed under Homo sapiens [1] of 9.76%. The compound also showed an IC50 in series [2] of 0.0519 µM. In addition, the Papp at 16 h in “in vitro” came to 83 nm/s. Also, the Ratio IC50 in the series listed under Homo sapiens [3] is over 1930. Moreover, the inhibition at 0.25 h, 100 µM on MAO-A came out at 11.7%.
As to `C#CCN(C)CCCCCOc1ccc(C(C)=O)cc1OC`, the inhibition in the series filed under Homo sapiens [1] came to 5.74%. This compound also registered an IC50 in series [2] of 6.52 µM. Moreover, the Papp at 16 h in “in vitro” amounted to 129 nm/s. For the same compound, in the series listed under Homo sapiens [3], the Ratio IC50 was over 15. The inhibition at 0.25 h, 100 µM on MAO-A stood at 39.5%.
For the compound `C#CCN(C)CCCCOc1ccc2c(c1)CCCC2=O`, in the series listed under Homo sapiens [1], the inhibition turned out to be 13.4%. In addition, inhibition in series [2] was half-maximal at 0.0725 µM (IC50). This compound yielded a Papp at 16 h in the series “in vitro” of 87 nm/s. Moreover, in the series filed under Homo sapiens [3], the Ratio IC50 is over 1380. Further, the inhibition at 0.25 h, 100 µM at MAO-A was found to be 30.9%.
The matching figures for `C#CCN(C)CCCCOc1ccc(C(C)=O)cc1OC`: 21.8%, 1.15 µM, 125 nm/s, over 87 and 21.1%.
In the series filed under Homo sapiens [1], `C#CCN(C)CCCCCOc1cccc(OC)c1` showed an inhibition of 22.2%. In series [2], this compound returned an IC50 of 0.101 µM. The compound also returned a Papp at 16 h in the series “in vitro” of 105 nm/s. In the series filed under Homo sapiens [3], the Ratio IC50 is over 991. Also, the inhibition at 0.25 h, 100 µM on MAO-A was found to be 32.3%.
For `CN(C)CCCN1c2ccccc2Sc2ccc(Cl)cc21` [CHLORPROMAZINE], the Papp at 16 h in the series “in vitro” amounted to 71.2 nm/s.
